Active and inactive are the calls of the source. The rule behind the calls is not given here.
Assays:
[1] = Half life in 5% DMSO/0.1 M KCl by RP-HPLC analysis; type: physicochemical; details: for half-life: 5% DMSO/0.1 M KCl
Method in brief: (§1)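 10 mM DMSO stock added to water with 0.1 M KCl to give 5% DMSO (v/v), then filtered. Room temperature. Compound followed by RP-HPLC (C18, methanol/water gradient, 240 nm), calibration 1–200 µM. Half-life from n = 3.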

[2] = Half life in 0.1 M HCl/MeOH 60/40 (v/v) mixture by RP-HPLC analysis; type: physicochemical
Method in brief: (§2)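 Methanolic compound solution (0.5 mM, 2 mL) diluted to 10 mL with 0.1 M HCl/MeOH 60/40 (v/v) and kept at 37 °C. Aliquots taken at intervals and analysed by RP-HPLC (C18, acetonitrile/water gradient, 240 nm) with calibration over 1–200 µM. Half-life from n = 3.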

[3] = Half life in human serum at 250 uM by RP-HPLC analysis; type: ADME, cell-free
Method in brief: (§3)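 Compound added from a 10 mM methanol stock to human serum (male AB plasma) at 37 °C, final 250 µM. Aliquots taken at intervals and deproteinized with acetonitrile containing 0.1% TFA, then centrifuged and filtered. Analysed by RP-HPLC. Half-life from n = 3.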

[4] = Half life in Wistar rat liver homogenate at 200 uM by RP-HPLC analysis; type: ADME, tissue-based
Method in brief: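 Liver from male Wistar rats (200–250 g), 20% homogenate spun at 8000g. Incubated at 37 °C in Tris-HCl/KCl 100/150 mM, pH 7.4, with 6.4 mg protein/mL, 2 mM GSH and 1 mM NADPH. Compound 200 µM final, added from a 10 mM acetonitrile stock. Aliquots deproteinized with cold acetonitrile and analysed by RP-HPLC. Half-life from n = 3.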

Liver [5] = assay: Induction of nitrite production in Wistar rat liver homogenate at 200 uM by griess method; type: functional, tissue-based; details: TDE = time-dependent effect
Method in brief: (§4)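 Male Wistar rat liver homogenate (6.4 mg protein/mL; 2 mM GSH, 1 mM NADPH; Tris-HCl/KCl pH 7.4; 37 °C) with compound at 200 µM final. Deproteinized filtrate mixed with Griess reagent: nitrite after 10 min at 37 °C; nitrite+nitrate after VCl3 reduction, 45 min at 37 °C. Absorbance at 540 nm, calibration 1–100 µM. Expressed as %mol per mol compound, n = 3.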

Liver [6] = assay: Induction of nitrate production in Wistar rat liver homogenate at 200 uM by griess method; type: functional, tissue-based; details: TDE = time-dependent effect; method in brief: as §4
Mus musculus [7] = assay: Induction of nitrite release in mouse assessed as nitrite AUC (0 to 24 hrs) at 10 mg/kg, po measured over 24 hrs by LC-MS/MS analysis; type: organism-based; design: time < 24 hr, dose 10 mg/kg, route oral; details: in vivo
Method in brief: (§5)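 Mice dosed orally at 10 mg/kg in imwitor742/tween80 50/50; blood drawn at fixed times over 24 h and precipitated with 3 volumes acetonitrile. Nitrite converted to naphtotriazole with DAN (1 mM, 10 µL per 200 µL sample) at room temperature and measured by LC-MS/MS against a 0.01-10 µM NAT calibration; basal level and conversion factor from spikes; AUC0-24h.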

[8] = Lipophilicity, log P of the compound in octanol-buffer at pH 7 by HPLC analysis; type: physicochemical
Method in brief: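 Retention measured by isocratic RP-HPLC on an RP-amide-C16 column at 30 °C. Mobile phase was pH 7.0 phosphate buffer/methanol, 30–70%, ionic strength 20 mM; uracil used as dead-time marker. log kw extrapolated from at least four methanol ratios, each injected at least three times. Converted to logPoct via a reference line of 63 compounds.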

Thoracic aorta [9] = assay: Vasodilatory activity in Wistar rat denuded thoracic aorta assessed as inhibition of L-phenylephrine-induced contraction; type: functional, tissue-based
Method in brief: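 Endothelium-denuded thoracic aorta strips from male Wistar rats (180–200 g) in gassed Krebs-type buffer at 37 °C, pH 7.4. Strips equilibrated 1.5 h, then contracted with 1 µM L-phenylephrine. Cumulative concentrations added at plateau and isometric tension recorded. EC50 (±SEM) in µM from at least five experiments.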

Thoracic aorta [10] = assay: Vasodilatory activity in Wistar rat thoracic aorta assessed as inhibition of L-phenylephrine-induced contraction in presence of 1 uM 1H-[1,2,4]oxadiazolo[4,3-a]quinoxalin-1-one; type: functional, tissue-based
Method in brief: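 Same rat aorta strip protocol with 1 µM L-phenylephrine precontraction. 1 µM ODQ was added 5 min before contraction, pre-incubating for at least 30 min before the vasodilator. Isometric recording; EC50 (±SEM) in µM from at least five experiments.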

Liver [11] = assay: Induction of nitrate production in Wistar rat liver homogenate at 200 uM after 5 hrs by griess method; type: functional, tissue-based; method in brief: as §4
Liver [12] = assay: Induction of nitrite production in Wistar rat liver homogenate at 200 uM after 5 hrs by griess method; type: functional, tissue-based; method in brief: as §4
Mus musculus [13] = assay: AUC (0 to 24 hrs) in mouse assessed isosorbide mononitrate as at 10 mg/kg, po after 24 hrs; type: ADME, organism-based, Plasma; design: time < 24 hr, dose 10 mg/kg, route oral; details: in vivo; method in brief: as §5
[14] = Permeability of the compound by PAMPA-HDM method; type: ADME
Method in brief: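 96-well polycarbonate filters impregnated with 5% hexadecane in hexane. Donor held compound in water with 5% DMSO and 100 mM KCl; acceptor held the same medium. Incubated at room temperature with shaking at 150 rpm for 1–6 h. Both compartments quantified by RP-HPLC. logPe and retention R calculated with correction for hydrolysis; membrane integrity checked by electrical resistance.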

Serum = assay: Stability in human serum at 250 uM by RP-HPLC analysis; type: ADME, cell-free; method in brief: as §3
[15] = Stability in 5% DMSO/0.1 M KCl by RP-HPLC analysis; type: physicochemical; method in brief: as §1
[16] = Stability in 0.1 M HCl/MeOH 60/40 (v/v) mixture by RP-HPLC analysis; type: physicochemical; details: buffer; method in brief: as §2

Compound | half-life [1] [h] | half-life [2] [h] | half-life at 250 µM [3] [h] | half-life at 200 µM [4] [min] | logD [8] | inhibition (Thoracic aorta [9]) | EC50 (Thoracic aorta [10]) [µM] | further results
Cc1cc(OC(=O)C(C)(C)CCCCO[N+](=O)[O-])n(-c2ccccc2)n1 | 22 | 24 | 0.222 | 2 | 4.3 | Dose-dependent effect | > 100 | Activity (Liver [5]): tde; Activity (Liver [6]): tde; AUC (Mus musculus [7]): 1790 µM·min; EC50 (Thoracic aorta [9]): 11 µM
Cc1cc(OC(=O)OCCCCC(CO[N+](=O)[O-])O[N+](=O)[O-])n(-c2ccccc2)n1 (configuration not stated) | 6 | 3.1 | < 0.0167 | < 1 | 4.63 | – | – | Activity (Liver [11]): Active; Activity (Liver [12]): Active
O=[N+]([O-])OCCCCCCO | – | – | – | – | – | Dose-dependent effect | > 100 | EC50 (Thoracic aorta [9]): 1.5 µM
O=C(O)CCCCCO[N+](=O)[O-] | – | – | – | – | – | Dose-dependent effect | > 100 | –
O=[N+]([O-])O[C@H]1CO[C@H]2[C@@H]1OC[C@H]2O[N+](=O)[O-] [ISOSORBIDE DINITRATE] | – | – | – | – | – | – | – | AUC (Mus musculus [13]): 2352 µM·min
O=C(O)c1ccc(CCCO[N+](=O)[O-])cc1 | – | – | – | – | – | Dose-dependent effect | > 100 | –
O=[N+]([O-])OCCCO [ABRUCOMSTAT] | – | – | – | – | – | Dose-dependent effect | > 100 | EC50 (Thoracic aorta [9]): 4 µM
CC(C)(CCCCO[N+](=O)[O-])C(=O)O | – | – | – | – | – | Dose-dependent effect | > 100 | EC50 (Thoracic aorta [9]): 8.9 µM
O=C(O)c1ccc(CC(CO[N+](=O)[O-])O[N+](=O)[O-])cc1 (configuration not stated) | – | – | – | – | – | Dose-dependent effect | > 100 | –
Cc1cc(OC(=O)CCCCCO[N+](=O)[O-])n(-c2ccccc2)n1 | 31 | 1 | < 0.0167 | < 1 | 3.79 | – | – | –
Cc1cc(OC(=O)c2ccc(OCC(CO[N+](=O)[O-])O[N+](=O)[O-])cc2)n(-c2ccccc2)n1 (configuration not stated) | – | 25 | 0.13 | < 1 | 5.14 | – | – | Activity (Liver [11]): Active; Activity (Liver [12]): Active; t1/2 [1]: ND(Insoluble); log Pe [14]: ND(Insoluble)
Cc1cc(OC(=O)OCCCCCCO[N+](=O)[O-])n(-c2ccccc2)n1 | 25 | 4 | < 0.0167 | < 1 | 4.39 | – | – | –
Cc1cc(OC(=O)c2ccc(OCCCO[N+](=O)[O-])cc2)n(-c2ccccc2)n1 | – | 35 | 0.0833 | < 1 | 4.74 | – | – | t1/2 [1]: ND(Insoluble); log Pe [14]: ND(Insoluble)
Cc1cc(OC(=O)C(C)(C)CCC(CO[N+](=O)[O-])O[N+](=O)[O-])n(-c2ccccc2)n1 (configuration not stated) | 16 | 10 | 0.27 | 3 | 4.04 | Dose-dependent effect | > 100 | Activity (Liver [11]): Active; Activity (Liver [12]): Active; Activity (Liver [5]): tde; Activity (Liver [6]): tde; EC50 (Thoracic aorta [9]): 2.5 µM
Cc1cc(OC(=O)OCCCO[N+](=O)[O-])n(-c2ccccc2)n1 | 13 | 1.4 | < 0.0167 | < 1 | 3.35 | – | – | AUC (Mus musculus [7]): 964 µM·min
CC(C)(CCC(CO[N+](=O)[O-])O[N+](=O)[O-])C(=O)O (configuration not stated) | – | – | – | – | – | Dose-dependent effect | > 100 | EC50 (Thoracic aorta [9]): 4.2 µM
CC(C)(CO[N+](=O)[O-])C(=O)O | – | – | – | – | – | Dose-dependent effect | > 100 | EC50 (Thoracic aorta [9]): 13 µM
CC1=NN(c2ccccc2)C(=O)C1 [EDARAVONE] | – | – | – | – | 1.44 | – | – | Stability (Serum): Stable; Stability [15]: Stable; Stability [16]: Stable
O=C(O)c1ccc(OCC(CO[N+](=O)[O-])O[N+](=O)[O-])cc1 (configuration not stated) | – | – | – | – | – | Dose-dependent effect | – | –
Cc1cc(OC(=O)c2ccc(CCCO[N+](=O)[O-])cc2)n(-c2ccccc2)n1 | – | 13 | 0.0667 | < 1 | 4.76 | – | – | t1/2 [1]: ND(Insoluble); log Pe [14]: ND(Insoluble)
Cc1cc(OC(=O)CCCC(CO[N+](=O)[O-])O[N+](=O)[O-])n(-c2ccccc2)n1 (configuration not stated) | 10 | 0.7 | < 0.0167 | < 1 | 3.95 | – | – | –
Cc1cc(OC(=O)C(C)(C)CO[N+](=O)[O-])n(-c2ccccc2)n1 | 36 | 1.9 | 0.0317 | < 1 | 3.55 | – | – | –
Cc1cc(OC(=O)c2ccc(CC(CO[N+](=O)[O-])O[N+](=O)[O-])cc2)n(-c2ccccc2)n1 (configuration not stated) | – | 8 | 0.118 | < 1 | 4.88 | – | – | Activity (Liver [11]): Active; Activity (Liver [12]): Active; t1/2 [1]: ND(Insoluble); log Pe [14]: ND(Insoluble)
O=C(O)c1ccc(OCCCO[N+](=O)[O-])cc1 | – | – | – | – | – | Dose-dependent effect | – | –
